In ChEMBL document CHEMBL1146639, “Synthesis and evaluation of nonpeptide substituted spirobenzazepines as potent vasopressin antagonists” (Bioorg Med Chem Lett, 2004):
≈ marks a conversion by molar mass, not a printed value.

Tests used:
Vasopressin V1a receptor [1] = target: T1, Vasopressin V1a receptor (Homo sapiens, UniProt P37288); assay: Binding affinity measured by inhibition of 3[H] AVP binding to cloned human vasopressin V1a receptor
In short: (§1)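 Radioligand binding: inhibition of [3H]AVP binding to cloned human V1a or V2 receptors; IC50 in nM.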

Vasopressin V2 receptor [2] = target: T2, Vasopressin V2 receptor (Homo sapiens, UniProt P30518); assay: Binding affinity measured by inhibition of 3[H] AVP binding to cloned human vasopressin V2 receptor; in short: as §1
T2 sequence (P30518 whole entry): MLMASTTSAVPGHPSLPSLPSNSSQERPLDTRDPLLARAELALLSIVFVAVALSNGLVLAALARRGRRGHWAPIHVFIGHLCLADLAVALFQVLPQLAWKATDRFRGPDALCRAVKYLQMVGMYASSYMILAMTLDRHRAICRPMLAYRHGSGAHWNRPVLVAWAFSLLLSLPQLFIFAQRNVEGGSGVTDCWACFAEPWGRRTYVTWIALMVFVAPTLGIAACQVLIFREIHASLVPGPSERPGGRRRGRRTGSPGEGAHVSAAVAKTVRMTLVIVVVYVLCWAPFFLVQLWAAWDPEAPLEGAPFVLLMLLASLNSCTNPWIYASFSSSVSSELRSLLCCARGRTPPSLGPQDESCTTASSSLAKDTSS

Vasopressin V1a receptor [3] = target: T1, Vasopressin V1a receptor; assay: Evaluated for intracellular calcium mobilization in HEK293 cells transfected to express human vasopressin V1a receptor; assay type: functional, cell-based
In short: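 Functional V1a assay: intracellular calcium mobilization measured in HEK-293 cells transfected to express human V1a receptor; IC50 in nM.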

Vasopressin V2 receptor [4] = target: T2, Vasopressin V2 receptor; assay: Evaluated for accumulation of cAMP in transfected HEK293 cells expressing human vasopressin V2 receptor; assay type: functional, cell-based
In short: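 Functional V2 assay: cAMP accumulation measured in transfected HEK-293 cells expressing human V2 receptor; IC50 in nM.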

[5] = Half-life was evaluated in rats at an oral dose of 30 mg/kg; assay type: ADME, organism-based; design: dose 30 mg/kg, route oral; details: rat, in vivo
In short: (§2)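 Rats given a single oral dose of 30 mg/kg. Cmax, Tmax, terminal half-life and absolute oral bioavailability determined.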

[6] = Partition coefficient (logP); assay type: physicochemical; details: octanol/water
[7] = Time to reach maximum plasma concentration was evaluated at an oral dose of 30 mg/kg; assay type: ADME, organism-based; design: dose 30 mg/kg, route oral; details: rat; in short: as §2
[8] = Half-life was evaluated in rats at an intravenous dose of 3 mg/kg; assay type: ADME, organism-based; design: dose 3 mg/kg, route intravenous; details: rat, in vivo
[9] = Half-life determined by human liver microsome stability assay at a concentration of 5 uM; assay type: ADME; details: liver microsomes
[10] = Area under the curve was evaluated at an intravenous dose of 3 mg/kg; assay type: ADME, organism-based; design: dose 3 mg/kg, route intravenous; details: rat, in vivo
[11] = Solubility measured at pH 7.4; assay type: physicochemical; details: buffer
[12] = Solubility measured at pH 2; assay type: physicochemical; details: buffer
Vasopressin V1a receptor [13] = target: T3, Vasopressin V1a receptor (Rattus norvegicus, UniProt P30560); assay: Evaluated for binding affinity towards vasopressin V1a receptor in rat
T3 sequence (P30560 whole entry): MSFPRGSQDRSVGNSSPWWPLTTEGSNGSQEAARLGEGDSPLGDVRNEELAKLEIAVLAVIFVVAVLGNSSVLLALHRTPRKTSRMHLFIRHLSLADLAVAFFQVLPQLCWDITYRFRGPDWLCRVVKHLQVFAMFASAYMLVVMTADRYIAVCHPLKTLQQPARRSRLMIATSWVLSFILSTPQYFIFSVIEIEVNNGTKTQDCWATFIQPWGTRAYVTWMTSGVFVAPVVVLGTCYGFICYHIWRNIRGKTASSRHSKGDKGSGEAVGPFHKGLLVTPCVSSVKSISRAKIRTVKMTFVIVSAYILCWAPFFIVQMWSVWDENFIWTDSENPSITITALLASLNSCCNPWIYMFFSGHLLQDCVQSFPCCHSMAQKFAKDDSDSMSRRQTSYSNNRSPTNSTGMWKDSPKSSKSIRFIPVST
In short: (§3)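 Binding IC50 measured in cells transfected with rat V1a or rat V2 receptors.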

[14] = Apparent volume of distribution when 3 mg/Kg dose was administered intravenously; assay type: ADME, organism-based; details: rat, in vivo, iv, read-out: Volume distribution
In short: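 Rats given a single intravenous dose of 3 mg/kg. Apparent volume of distribution reported in […].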

[15] = Maximum plasma concentration was evaluated in rats at an oral dose of 30 mg/kg; assay type: ADME, organism-based; design: dose 30 mg/kg, route oral; details: rat; in short: as §2
[16] = Bioavailability was evaluated in rats at an oral dose of 30 mg/kg; assay type: ADME, organism-based; details: rat, in vivo; in short: as §2
[17] = Area under the curve was evaluated at an oral dose of 30 mg/kg; assay type: ADME, organism-based; design: dose 30 mg/kg, route oral; details: rat, in vivo
[18] = Maximum plasma concentration was evaluated in rats at an intravenous dose of 3 mg/kg; assay type: ADME, organism-based; design: dose 3 mg/kg, route intravenous; details: rat
Vasopressin V1a receptor [19] = target: T1, Vasopressin V1a receptor; assay: Binding affinity measured by inhibition of 3[H] AVP binding to cloned human vasopressin V1a receptor (Compound 7o)
In short: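 Displacement of [3H]AVP from cloned human V1a receptor; IC50 from inhibition of radioligand binding.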

Vasopressin V1a receptor [20] = target: T1, Vasopressin V1a receptor; assay: Evaluated for intracellular calcium mobilization in HEK- 293 cells transfected to express human vasopressin V1a receptor (Compound 7o); assay type: functional, cell-based, HEK293
In short: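 Antagonism measured as inhibition of intracellular calcium mobilization in HEK-293 cells transfected with human V1a receptor; IC50 reported.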

Vasopressin V1a receptor [21] = target: T3, Vasopressin V1a receptor; assay: Evaluated for binding affinity towards vasopressin receptor V1a in rat; in short: as §3
Vasopressin V2 receptor [22] = target: Vasopressin V2 receptor (Rattus norvegicus, UniProt Q00788); assay: Evaluated for binding affinity towards vasopressin V2 receptor in rat; in short: as §3
Chain of Vasopressin V2 receptor (Rattus norvegicus, UniProt Q00788) (Q00788 whole entry): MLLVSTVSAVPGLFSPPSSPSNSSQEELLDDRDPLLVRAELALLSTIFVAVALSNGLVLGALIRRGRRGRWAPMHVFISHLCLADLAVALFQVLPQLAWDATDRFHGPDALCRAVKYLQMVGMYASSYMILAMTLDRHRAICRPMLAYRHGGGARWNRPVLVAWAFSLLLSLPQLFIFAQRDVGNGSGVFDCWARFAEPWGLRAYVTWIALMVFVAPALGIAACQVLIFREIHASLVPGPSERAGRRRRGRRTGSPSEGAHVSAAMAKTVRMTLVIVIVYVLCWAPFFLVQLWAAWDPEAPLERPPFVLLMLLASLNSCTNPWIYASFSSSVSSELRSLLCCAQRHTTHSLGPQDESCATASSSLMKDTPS

T1 sequence (P37288 whole entry): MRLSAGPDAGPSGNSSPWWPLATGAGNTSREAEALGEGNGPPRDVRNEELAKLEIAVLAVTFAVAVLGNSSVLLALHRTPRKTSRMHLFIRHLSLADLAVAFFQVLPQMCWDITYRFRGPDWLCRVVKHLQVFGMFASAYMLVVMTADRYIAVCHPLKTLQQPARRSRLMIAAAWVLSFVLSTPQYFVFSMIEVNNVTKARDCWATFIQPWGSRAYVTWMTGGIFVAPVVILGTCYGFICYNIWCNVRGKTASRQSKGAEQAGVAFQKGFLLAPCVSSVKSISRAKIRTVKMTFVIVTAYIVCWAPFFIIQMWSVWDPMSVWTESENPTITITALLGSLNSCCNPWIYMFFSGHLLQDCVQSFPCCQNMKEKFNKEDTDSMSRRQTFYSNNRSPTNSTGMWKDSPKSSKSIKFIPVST

Compound	IC50 (Vasopressin V1a receptor [1]) [nM]	IC50 (Vasopressin V2 receptor [2]) [nM]	IC50 (Vasopressin V1a receptor [3]) [nM]	IC50 (Vasopressin V2 receptor [4]) [nM]	also measured
O=C(NCCN1CCOCC1)C1=CC2(CC1)CCN(C(=O)c1ccc(NC(=O)c3ccccc3F)cc1)c1ccccc1C2 (stereo not drawn)	4	> 1000	–	–	–
CN(C)CCCNC(=O)C1=CC2(CC1)CCN(C(=O)c1ccc(NC(=O)c3ccccc3-c3ccccc3)cc1)c1ccccc1C2 (stereo not drawn)	5	16	29	20	–
O=C(NCCN1CCCCC1)C1=CC2(CC1)CCN(C(=O)c1ccc(NC(=O)c3ccccc3F)cc1)c1ccccc1C2 (stereo not drawn)	–	> 1000	–	> 1000	–
O=C(O)CNC(=O)C1=CC2(CC1)CCN(C(=O)c1ccc(NC(=O)c3ccccc3-c3ccccc3)cc1)c1ccccc1C2 (stereo not drawn)	24	18	78	350	–
CN(C)CCNC(=O)C1=CC2(CC1)CCN(C(=O)c1ccc(NC(=O)c3ccccc3-c3ccccc3)cc1)c1ccccc1C2 (stereo not drawn)	–	–	–	100	–
CN(C)CCNC(=O)C1=C[C@]2(CC1)CCN(C(=O)c1ccc(NC(=O)c3ccccc3-c3ccccc3)cc1)c1ccccc1C2	2	8	45	36	half-life [5]: 6.47 h; logP [6]: 3.63; Tmax [7]: 4 h; half-life [8]: 1.68 h; half-life at 5 µM [9]: 1.08 h; AUC [10]: 2.06 µM·h; solubility [11]: 40 µg/mL (≈ 65.3 µM); solubility [12]: 160 µg/mL (≈ 261 µM); IC50 (Vasopressin V1a receptor [13]): 33 nM; Vd [14]: 6.84 L/kg; Cmax [15]: 790 nM; bioavailability [16]: 22%; AUC [17]: 4.57 µM·h; Cmax [18]: 2660 nM
Cc1ccc(F)cc1C(=O)Nc1ccc(C(=O)N2CCC3(C=C(C(=O)NCCN4CCCCC4)CC3)Cc3ccccc32)cc1 (stereo not drawn)	10	39	48	48	IC50 (Vasopressin V1a receptor [19]): 16 nM; IC50 (Vasopressin V1a receptor [20]): 71 nM
CN(C)CCNC(=O)C1=C[C@@]2(CC1)CCN(C(=O)c1ccc(NC(=O)c3ccccc3F)cc1)c1ccccc1C2 (single isomer, unassigned)	4	341	78	646	IC50 (Vasopressin V1a receptor [21]): 433 nM; half-life [5]: 4.15 h; logP [6]: 2.45; Tmax [7]: 4.67 h; half-life [8]: 4.35 h; half-life at 5 µM [9]: 0.717 h; AUC [10]: 1.68 µM·h; solubility [11]: 70 µg/mL (≈ 126 µM); IC50 (Vasopressin V2 receptor [22]): 444 nM; solubility [12]: 320 µg/mL (≈ 577 µM); Vd [14]: 6.67 L/kg; Cmax [15]: 1100 nM; bioavailability [16]: 42%; AUC [17]: 7.04 µM·h; Cmax [18]: 1800 nM
Cc1ccc(F)cc1C(=O)Nc1ccc(C(=O)N2CCC3(C=C(C(=O)NCCCN(C)C)CC3)Cc3ccccc32)cc1 (stereo not drawn)	–	–	4	31	–
Cc1ccc(F)cc1C(=O)Nc1ccc(C(=O)N2CCC3(C=C(C(=O)NCCN(C)C)CC3)Cc3ccccc32)cc1 (stereo not drawn)	–	20	65	105	–
COC(=O)CNC(=O)C1=CC2(CC1)CCN(C(=O)c1ccc(NC(=O)c3cc(F)ccc3C)cc1)c1ccccc1C2 (stereo not drawn)	7	10	135	440	–
CN(C)CCNC(=O)C1=CC2(CC1)CCN(C(=O)c1ccc(NC(=O)c3ccccc3F)cc1)c1ccccc1C2 (stereo not drawn)	–	> 1000	–	> 1000	–
Cc1ccc(F)cc1C(=O)Nc1ccc(C(=O)N2CCC3(C=C(C(=O)NCCN4CCCC4)CC3)Cc3ccccc32)cc1 (stereo not drawn)	19	39	29	48	–
O=C(NCCO)C1=CC2(CC1)CCN(C(=O)c1ccc(NC(=O)c3ccccc3-c3ccccc3)cc1)c1ccccc1C2 (stereo not drawn)	–	–	–	170	–
O=C(NCCN1CCCC1)C1=CC2(CC1)CCN(C(=O)c1ccc(NC(=O)c3ccccc3F)cc1)c1ccccc1C2 (stereo not drawn)	8	> 1000	155	> 1000	–
O=C(NCCO)C1=CC2(CC1)CCN(C(=O)c1ccc(NC(=O)c3ccccc3F)cc1)c1ccccc1C2 (stereo not drawn)	–	> 1000	–	> 1000	–
